Drawing on ChEMBL document CHEMBL5360535, “Expanding the scope of novel 1,2,3-triazole derivatives as new antiparasitic drug candidates” (RSC Med Chem, 2023), this text covers IC50 and selectivity ratio for 27 molecules.

A value given as a limit tells only on which side of the number the result lay.

Data set [1] has as its system Plasmodium falciparum. Nature of the data set: Antimalarial activity against chloroquine-sensitive Plasmodium falciparum D6 assessed as parasite growth inhibition incubated for 48 hrs by LDH assay. The data set is classed as functional, organism-based. To be noted: D6, 48 h. In short, it runs like this: (§1)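 Asynchronous P. falciparum cultures (2% hematocrit, 2% parasitemia) were exposed to DMSO-dissolved compound dilutions in RPMI-1640. They were held at 37 °C for 48 h in a humidified chamber under 90% N2/5% CO2/5% O2. Growth was read as pLDH activity with Malstat reagent, with medium, RBC and DMSO controls. IC50 came from non-linear logistic dose-response regression, in triplicate.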

Data set [2] can be described thus: Selectivity index, ratio of IC50 for African green monkey Vero cells to IC50 for Plasmodium falciparum D6. The data set is classed as toxicity, cell-based. The note with it: read-out: Ratio IC50. In short, it runs like this:
(§2)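 SI = Vero IC50 (Neutral Red, 48 h) divided by P. falciparum IC50. Parasite IC50 was from asynchronous D6 or W2 cultures (2% hematocrit, 2% parasitemia), with DMSO-dissolved compounds diluted in RPMI-1640. Incubation was 48 h at 37 °C under 90% N₂/5% CO₂/5% O₂, with growth read by pLDH activity (Malstat). Chloroquine and artemisinin were positive controls.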

The nature of data set [3]: Cytotoxicity against African green monkey Vero cells incubated for 48 hrs by Neutral Red assay. The data set is classed as toxicity, cell-based, Chlorocebus sabaeus. In short, it runs like this: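 Vero cells were maintained in RPMI with 10% heat-inactivated FCS, 0.15% NaHCO₃ and penicillin/streptomycin at 37 °C under 5% CO₂. Confluent monolayers were exposed to various concentrations up to a maximum of 4.75 μg mL⁻¹ for 48 h at 37 °C. Viability was read by Neutral Red uptake, with DMSO as negative control. IC50 was taken from the concentration–response curve.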

In data set [4] the test system is Plasmodium falciparum. Briefly: Antimalarial activity against chloroquine-resistant Plasmodium falciparum W2 assessed as parasite growth inhibition incubated for 48 hrs by LDH assay. The data set is classed as functional, organism-based. To be noted: W2, 48 h. In short, it runs like this: as §1
A short description of data set [5]: Selectivity index, ratio of IC50 for African green monkey Vero cells to IC50 for Plasmodium falciparum W2. The data set is classed as toxicity, cell-based. The note with it: read-out: Ratio IC50. In short, it runs like this: as §2
For the next data set, the system named is Leishmania donovani. Nature of the data set: Antileishmanial activity against Leishmania donovani promastigotes assessed as parasite growth inhibition incubated for 72 hrs by alamar blue staining based assay. The data set is classed as functional, organism-based. In short, it runs like this: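 L. donovani S1 Sudan strain promastigotes were grown at 26 °C in RPMI-1640 (no bicarbonate or pyruvate) with 10% FBS. Compound dilutions were added to cultures at 2 × 10⁶ cells per mL, at final 40, 8 and 1.6 μg mL⁻¹ (footnote: at least six concentrations, each in duplicate). Incubation was 72 h at 26 °C, with Alamar blue read-out. IC50 came from non-linear logistic regression. Experiments were run in triplicate.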
On the technique in general: The colour change of resazurin is a common sign of viable cells or microbes.

The test system of data set [6] is Plasmodium falciparum. Briefly: Antiparasitic activity against chloroquine-resistant Plasmodium falciparum W2 infected in red blood cells assessed as inhibition of parasite growth by HRP2 assay. The data set is classed as functional, organism-based, Red blood cell. To be noted: W2, Erythrocyte.

As usually defined, the IC50 is the midpoint of a concentration-inhibition curve. In the case of `CCCCCCCCCCc1cn(Cc2ccccc2)nn1`, the IC50 with Plasmodium falciparum [1] came to 11 µM; in the data set with Plasmodium falciparum [4], 10.7 µM. The selectivity ratio is above 1.44 in data set [2] and above 1.48 in data set [5]. In data set [3], this molecule came in with an IC50 at 48 h above 15.9 µM.
Turning to `c1ccc(Cn2cc(-c3ccccc3)nn2)cc1`, the half-inhibitory concentration (IC50) in the data set with Leishmania donovani was found to be 85 µM.
Same read-out and setting: then `CCCCCCCCc1cn(Cc2ccccc2)nn1`, with 22.1 µM.
`CCCCCCCCCCn1cc(C(=O)OC)nn1`: the results for the IC50 in the data set on Plasmodium falciparum [1], with Plasmodium falciparum [4] and with Leishmania donovani were 11.2 µM, 6.73 µM and 78.5 µM, respectively. In addition, the selectivity ratio was above 1.58 in data set [2] and above 2.64 in data set [5]. The IC50 at 48 h in data set [3] is above 17.8 µM.
For `CCCCCCCCn1cc(CO)nn1`, the IC50 in the data set with Plasmodium falciparum [1] is 13.3 µM; in the data set on Plasmodium falciparum [4] it was 6.63 µM. In addition, the values for the selectivity ratio in data set [2] and in data set [5] were above 1.7 and above 3.39, respectively. Besides, the IC50 at 48 h in data set [3] is above 22.5 µM.
Turning to `COC(=O)c1cn(Cc2ccccc2)nn1`, in the data set with Leishmania donovani, the IC50 stood at 92.1 µM.
Still for that read-out and setting: the figure for `O=C(O)c1cn(Cc2ccccc2)nn1` is 18.7 µM.
With `CCCCCc1cn(C/C=C(\C)CC/C=C(\C)CCC=C(C)C)nn1`, the IC50 in the data set on Plasmodium falciparum [1] stood at 3.49 µM; with Plasmodium falciparum [4] it was 6.69 µM. Moreover, the selectivity ratio in data set [2] was above 3.96; in data set [5], above 2.07. The molecule further came in with an IC50 at 48 h in data set [3] above 13.8 µM.
For `COC(=O)c1cn(CC=C(C)C)nn1`, the IC50 in the data set with Plasmodium falciparum [1] is 24.3 µM; in the data set on Plasmodium falciparum [4], 23.1 µM. Further, the selectivity ratio was above 1 in data set [2] and 1.06 in data set [5]. Further, in data set [3], the concentration for half-maximal inhibition (IC50) at 48 h was above 24.3 µM.
In the case of `CCCCCc1cn(CCCc2ccccc2)nn1`, the IC50 came out at 16.3 µM with Plasmodium falciparum [1] and 10.9 µM with Plasmodium falciparum [4]. In addition, the results for the selectivity ratio in data set [2] and in data set [5] were above 1.13 and above 1.7, respectively. In addition, in data set [3], the half-maximal inhibitory concentration (IC50) at 48 h was above 18.5 µM.
In the case of `CC(C)=CCC/C(C)=C/CC/C(C)=C\Cn1cc(C(C)O)nn1` (stereo not drawn), in the data set with Leishmania donovani, the IC50 came out at 59.9 µM.
With `CCCCCCCCc1cn(C/C=C/c2ccccc2)nn1`, the IC50 in the data set with Plasmodium falciparum [1] was 10.8 µM; with Plasmodium falciparum [4], 10.1 µM. Also, the values for the selectivity ratio in data set [2] and in data set [5] were above 1.48 and above 1.58, respectively. The same molecule yielded an IC50 at 48 h in data set [3] above 16 µM.
Take `O=Cn1cc(-c2ccnc3cc(Cl)ccc23)nn1`: the 50% inhibitory concentration (IC50) with Plasmodium falciparum [6] came out at 1.4 µM.
With `CCOC(=O)Cn1cc(C(=O)OC)nn1`, the IC50 in the data set on Plasmodium falciparum [1] and in the data set on Plasmodium falciparum [4] was 12.3 µM each time. Moreover, the selectivity ratio in data set [2] and in data set [5] was above 1.7 each time. Also, the IC50 at 48 h in data set [3] was above 20.9 µM.
For `CC(C)=CCC/C(C)=C/CC/C(C)=C\Cn1cc(CCO)nn1`, the IC50 was determined as 2.74 µM in the data set on Plasmodium falciparum [1], 2.05 µM with Plasmodium falciparum [4] and 63 µM in the data set with Leishmania donovani. The selectivity ratio in data set [2] is above 5.46; in data set [5], above 7.31. In data set [3], the IC50 at 48 h was above 15 µM.
Turning to `C(=C\c1ccccc1)/Cn1cc(-c2ccccc2)nn1`, the IC50 was found to be 11.5 µM with Plasmodium falciparum [1] and 13 µM in the data set with Plasmodium falciparum [4]. The values for the selectivity ratio in data set [2] and in data set [5] were above 1.58 and above 1.4, respectively. For the same molecule, the IC50 at 48 h in data set [3] is above 18.2 µM.
With `CCCCCc1cn(C/C=C/c2ccccc2)nn1`, the IC50 in the data set with Leishmania donovani amounted to 74.4 µM.
Same read-out and setting: the figure for `CC(C)=CCC/C(C)=C/CC/C(C)=C\Cn1cc(CO)nn1` is 59.3 µM.
Regarding `CCCc1cn(CCCc2ccccc2)nn1`, the figures for the IC50 in the data set on Plasmodium falciparum [1] and with Plasmodium falciparum [4] were 15.3 µM and 11.3 µM, respectively. The selectivity ratio in data set [2] was above 1.36; in data set [5], above 1.83. Also, the IC50 at 48 h in data set [3] is above 20.7 µM.
Consider `CC(C)=CCC/C(C)=C/CC/C(C)=C/Cn1cc(C(C)(C)O)nn1`, for which the IC50 in the data set on Plasmodium falciparum [1] was determined as 2.35 µM; in the data set with Plasmodium falciparum [4] it was 1.99 µM; in the data set with Leishmania donovani, 48.3 µM. The selectivity ratio in data set [2] is above 6.09; in data set [5], above 7.2. In addition, the IC50 at 48 h in data set [3] was above 14.3 µM.
For `CC(C)=CCC/C(C)=C/CC/C(C)=C\Cn1cc(C(C)(C)O)nn1`, the IC50 with Leishmania donovani was 63.4 µM.
In the case of `CCCc1cn(C/C=C/c2ccccc2)nn1`, the figures for the IC50 in the data set on Plasmodium falciparum [1] and with Plasmodium falciparum [4] were 20.9 µM and 22 µM, respectively. The selectivity ratio in data set [2] and in data set [5] was below 1 throughout. In addition, the IC50 at 48 h in data set [3] is above 20.9 µM.
Turning to `CC(C)=CCC/C(C)=C/CC/C(C)=C/Cn1cc(C(C)O)nn1` (stereo not drawn), the IC50 in the data set with Leishmania donovani worked out at 56.7 µM.
Same read-out and setting: then `CC(C)=CCC/C(C)=C/CC/C(C)=C/Cn1cc(CO)nn1`, with 56 µM; and `CC(C)=CCC/C(C)=C/CC/C(C)=C/Cn1cc(CCO)nn1`, with 63 µM.
Still for that read-out and setting: the figure for `c1ccc(CCCn2cc(-c3ccccc3)nn2)cc1` is 68.4 µM.
With `C[C@@H]1CC[C@H]2[C@@H](C)C(=O)O[C@@H]3O[C@@]4(C)CC[C@@H]1[C@]32OO4` [ARTEMISININ], the selectivity ratio in data set [2] and in data set [5] was above 179 each time.
